The values below come from paper PMC7495282 (British Journal of Clinical Pharmacology, 2020).

Each structure is given as a SMILES string. Where two headings read alike, the source gives them in different places.

Series [1] can be described thus: Study 1: single-dose esaxerenone pharmacokinetics alone and with itraconazole. Type of series: in vivo, healthy Japanese subjects. The procedure, abridged: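 Healthy Japanese males, 20–45 y, BMI 18.5–<25 kg m−2. Oral 2.5 mg tablet with 200 mL water, fasted (≥10 h before, 4 h after), on Day 1. CYP3A inhibitor 200 mg twice on Day 8, then once daily Days 9–16. Day 13 co-dose given fasted. Plasma sampled predose to 96 h, extracted by SPE, assayed by LC–MS/MS. Noncompartmental PK; GLSM ratios with 90% CI.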

Series [2] is classed as in vivo, healthy Japanese subjects. The procedure, abridged: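 Healthy Japanese males, 20–45 y. Oral 5 mg, fasted, Day 1. CYP3A inducer 600 mg orally once daily before breakfast for 9 days from Day 8; Day 13 dose given fasted 2 h after inducer. Plasma taken predose to 96 h (1700 g, 10 min, 4 °C; stored ≤−20 °C). Parent and metabolites M1, M4, M11 by SPE–LC–MS/MS. Noncompartmental analysis; GLSM ratios, 90% CI.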

The nature of series [3]: Study 1 safety and tolerability. The following applies: for Blood creatine phosphokinase increased, TEAE / Eosinophil count increased, TEAE / Rash, TEAE: n = 20. Type of series: in vivo, healthy Japanese subjects. In a few lines: (§1)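 Healthy Japanese males, 20–45 y. Safety was assessed from adverse events, laboratory tests, vital signs (BP, pulse rate, body temperature) and 12-lead ECG. Adverse events were coded by MedDRA/J (versions 19.0 and 19.1) System Organ Class and Preferred Term. Safety set was all consenting subjects given at least 1 dose of any study drug.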

Series [4] in a line: Study 2 safety and tolerability. Type of series: in vivo, healthy Japanese subjects. In a few lines: as §1
Series [5] deals with mineralocorticoid receptor (MR). The following applies: in vitro, cited from earlier work.
The conditions of series [6]: cited from earlier work.
The conditions of series [7]: cited from earlier work. The source holds these as a separate data set.
For series [8] the following is noted: cited from earlier work. The source holds these as a separate data set.
The test system of a further series is P‐glycoprotein (P‐gp). The following applies: in vitro; cited from earlier work.
Series [9] deals with breast cancer resistance protein. The following applies: in vitro; cited from earlier work.
The subject of another series is CYP3A4. The following applies: human liver microsomes and human CYP expression system; cited from earlier work. On the technique in general: Microsomes from liver hold many membrane-bound enzymes, among them those of drug oxidation.
The test system of a further series is CYP3A5. The following applies: human liver microsomes and human CYP expression system; cited from earlier work.
The conditions of series [10]: esaxerenone 20 mg; ref unpublished data on file, Daiichi Sankyo Co., Ltd.; cited from earlier work.
In the next series the test system is human MR. The following applies: read-out: half-maximal inhibitory concentration for the transcriptional activity of human MR; in vitro; cited from earlier work.
For series [11] the following is noted: in the presence of ketoconazole; cited from earlier work.
Setting [12] is: (esaxerenone + itraconazole)/(esaxerenone alone), 2.5 mg.
Where [13] appears, read: esaxerenone 2.5 mg + itraconazole, n = 20.
Where [14] appears, read: esaxerenone 2.5 mg single oral dose + itraconazole 200 mg, n = 20.
Where [15] appears, read: esaxerenone 2.5 mg single oral dose, alone, n = 20.
[16] abbreviates: esaxerenone 2.5 mg, alone, n = 20.
Where [17] appears, read: (esaxerenone + rifampicin)/(esaxerenone alone), 5 mg.
Where [18] appears, read: coadministration with rifampicin vs esaxerenone alone.
Setting [19] is: esaxerenone 5 mg + rifampicin, n = 11.
Setting [20] is: esaxerenone 5 mg single oral dose + rifampicin 600 mg once daily, n = 11.
The mark [21] stands for this setting: esaxerenone 5 mg single oral dose, alone, n = 11.
Where [22] appears, read: esaxerenone 5 mg, alone, n = 11.
Setting [23] is: Study 1, esaxerenone 2.5 mg + itraconazole.
Setting [24] is: Study 1, esaxerenone 2.5 mg alone.
Setting [25] is: Study 2, esaxerenone 5 mg + rifampicin, n = 11.
The mark [26] stands for this setting: Study 2, esaxerenone 5 mg alone, n = 12.

As to `Cc1c(C(=O)Nc2ccc(S(C)(=O)=O)cc2)cn(CCO)c1-c1ccccc1C(F)(F)F` [Esaxerenone], the “AUCinf GLSM ratio (90% CI)” value in series [1] (setting [12]) is 1.53 (1.45, 1.62); in [1] ((esaxerenone + itraconazole)/(esaxerenone alone), 2.5 mg, listed as esaxerenone), 1.53 (1.45–1.62); in series [2] (setting [17]), 0.312 (0.297, 0.328). In addition, the “Cmax GLSM ratio (90% CI)” value is given as 1.13 (1.05, 1.20) in series [1] (setting [12]) and 0.659 (0.599, 0.724) in series [2] (setting [17]). The “increase in esaxerenone Cmax” value in [1] (coadministration of itraconazole vs esaxerenone alone) was found to be 12.6%. Moreover, the “AUCinf, GLSM” value in series [1] (setting [13]) worked out at 976 ng·h/mL; in [1] (setting [16]), 637 ng·h/mL; in series [2] (setting [19]), 350 ng·h/mL; in series [2] (setting [22]), 1121 ng·h/mL. Further, the “Cmax, GLSM” value in series [1] (setting [13]) amounted to 41.0 ng/mL; in series [1] (setting [16]), 36.4 ng/mL; in series [2] (setting [19]), 47.2 ng/mL; in series [2] (setting [22]), 71.7 ng/mL. Besides, the “AUCinf, arithmetic mean (SD)” value in [1] (setting [14]) is on record as 996 (219) ng h mL^−1; in series [1] (setting [15]), 648 (121) ng h mL^−1; in [2] (setting [20]), 351 (24.8) ng h mL^−1; in series [2] (setting [21]), 1130 (150) ng h mL^−1. In addition, the “CL/F, arithmetic mean (SD)” value in series [1] (setting [14]) is reported as 2.61 (0.477) L h^−1; in series [1] (setting [15]), 3.98 (0.696) L h^−1; in [2] (setting [20]), 14.3 (1.01) L h^−1; in series [2] (setting [21]), 4.50 (0.634) L h^−1. Besides, the “Cmax, arithmetic mean (SD)” value in series [1] (setting [14]) is 41.7 (8.46) ng mL^−1; in [1] (esaxerenone 2.5 mg single oral dose, alone, n = 20, plasma), 36.7 (5.36) ng mL^−1; in [2] (setting [20]) it was 47.6 (6.22) ng mL^−1; in [2] (esaxerenone 5 mg single oral dose, alone, n = 11, plasma), 72.4 (10.1) ng mL^−1. In addition, the “t1/2, arithmetic mean (SD)” value in series [1] (setting [14]) is 25.9 (4.21) h; in series [1] (setting [15]), 20.7 (3.96) h; in [2] (setting [20]) it was 8.63 (1.67) h; in series [2] (setting [21]), 16.6 (2.38) h. The “tmax, median (range)” value in series [1] (setting [14]) is recorded as 2.00 (1.00–4.00) h; in [1] (setting [15]), 2.25 (1.50–4.00) h; in [2] (setting [20]) it was 2.50 (1.00–4.00) h; in [2] (setting [21]), 2.50 (1.50–3.50) h. Further, the “decrease in esaxerenone Cmax” value in series [2] (setting [18]) turned out to be 34.1%. Moreover, the “fold reduction of esaxerenone AUCinf” value in series [2] (setting [18]) is recorded as “approximately 0.3 fold”. The “serious AEs” value in [3] (Study 1) and in series [4] (Study 2) was “No serious AEs” throughout. Further, the “Blood creatine phosphokinase increased, TEAE” value is recorded as 0 number of subjects (%) in [3] (setting [23]), 1 (5.0) number of subjects (%) in series [3] (setting [24]), 0 number of subjects (%) in series [4] (setting [25]) and 0 number of subjects (%) in series [4] (setting [26]). The “Eosinophil count increased, TEAE” value was 0 number of subjects (%) in [3] (setting [23]), 0 number of subjects (%) in series [3] (setting [24]), 1 (9.1) number of subjects (%) in series [4] (setting [25]) and 0 number of subjects (%) in series [4] (setting [26]). Further, the “Rash, TEAE” value in [3] (setting [23]) was 0 number of subjects (%); in series [3] (setting [24]), 0 number of subjects (%); in series [4] (setting [25]) it was 0 number of subjects (%); in series [4] (setting [26]) it was 1 (8.3) number of subjects (%). Further, the “subjects reporting TEAEs” value in series [3] (Study 1, whole study) came to 1 subject; in series [4] (Study 2, whole study), 2 subjects. The “safety and tolerability (in words)” value in series [3] (administered concomitantly with itraconazole) was “safe and well tolerated”; in series [4] (administered concomitantly with rifampicin), “safe and well tolerated”. Further, the “MR affinity relative to eplerenone” value in [5] (fold greater than eplerenone) is listed as 4 fold. Further, in [5] (fold greater than spironolactone), the “MR affinity relative to spironolactone” value is listed as 76 fold. The tolerability result in series [6] (both dosages (2.5 and 5 mg d^−1)) is on record as “well tolerated”. Moreover, in series [6] (esaxerenone 2.5 mg d^−1, essential hypertension), the “clinical efficacy vs eplerenone 50 mg d^−1” value was “noninferior”. The “clinical efficacy of 5 mg d^−1 dosage vs 2.5 mg d^−1 dosage” value in series [6] (essential hypertension) is on record as “superior”. Besides, the absolute bioavailability entry in [7] is recorded as “approximately 90%”. For the same molecule, in [8] (14C-labelled esaxerenone), the “proportion of unchanged drug excreted in faeces” value is 18.7%. For the same molecule, the “proportion of unchanged drug excreted in urine” value in series [8] (14C-labelled esaxerenone) is reported as 1.6%. The “overall excretion rate of oxidised metabolites” value in series [8] (metabolite profiles in faeces and urine) was “about 30 % of the total dose”. The “substrate of P-glycoprotein” value in the series with P‐glycoprotein (P‐gp) was “substrate”. The “substrate of breast cancer resistance protein” value in series [9] was “substrate”. For the same molecule, the “involvement of CYP3A4 in oxidative metabolism” value with CYP3A4 is recorded as “involved in the oxidative metabolism”. Further, the “involvement of CYP3A5 in oxidative metabolism” value in the series with CYP3A5 is “involved in the oxidative metabolism”. For the same molecule, the “mean plasma concentrations, Japanese vs Caucasian subjects” value in [10] is on record as “similar”.
As for `CC(=O)S[C@@H]1CC2=CC(=O)CC[C@]2(C)[C@H]2CC[C@@]3(C)[C@@H](CC[C@@]34CCC(=O)O4)[C@H]12` [spironolactone], in the series on human MR, the IC50 was […].
For `COC(=O)[C@@H]1CC2=CC(=O)CC[C@]2(C)[C@@]23O[C@@H]2C[C@@]2(C)[C@@H](CC[C@@]24CCC(=O)O4)[C@H]13` [eplerenone], the IC50 in the series with human MR was 970 nM. The “increase in eplerenone exposure” value in [11] is given as 5 fold.
